{"source": "ChEMBL document CHEMBL4610127", "about": "“Novel Autotaxin Inhibitor for the Treatment of Idiopathic Pulmonary Fibrosis: A Clinical Candidate Discovered Using DNA-Encoded Chemistry” (J Med Chem, 2020)", "key": {"Autotaxin [1]": {"target": "T1, Autotaxin (Homo sapiens, UniProt Q13822)", "experiment": "Inhibition of C-terminal FLAG-tagged human autotaxin expressed in Freestyle 293 cells assessed as reduction in choline release from LPC 16:0 pre-incubated for 10 mins before LPC addition and measured after 1 hr by choline oxidase/HRP coupled assay", "assay_type": "cell-based"}, "Autotaxin [2]": {"target": "T1, Autotaxin", "experiment": "Inhibition of autotaxin in human plasma assessed as reduction in LPA (18:2) production incubated for 2 hrs LC-MS-/MS analysis", "assay_type": "cell-free"}, "Autotaxin (Mus musculus)": {"target": "Autotaxin (Mus musculus) (UniProt Q9R1E6)", "experiment": "Potency index, ratio of IC50 for GLPG1690 to IC50 for test compound for inhibition of autotaxin in mouse plasma assessed as reduction in LPA (18:2) production incubated for 2 hrs LC-MS-/MS analysis", "assay_type": "cell-free"}, "[3]": {"experiment": "Protein binding in human plasma", "assay_type": "ADME, cell-free", "settings": "read-out: PPB (converted)"}, "[4]": {"experiment": "Time above IC90 in mouse at 30 mg/kg, po", "assay_type": "ADME, organism-based", "settings": "in vivo"}, "[5]": {"target": "Voltage-gated inwardly rectifying potassium channel KCNH2 (Homo sapiens, UniProt Q12809)", "sequence (Q12809 whole entry)": "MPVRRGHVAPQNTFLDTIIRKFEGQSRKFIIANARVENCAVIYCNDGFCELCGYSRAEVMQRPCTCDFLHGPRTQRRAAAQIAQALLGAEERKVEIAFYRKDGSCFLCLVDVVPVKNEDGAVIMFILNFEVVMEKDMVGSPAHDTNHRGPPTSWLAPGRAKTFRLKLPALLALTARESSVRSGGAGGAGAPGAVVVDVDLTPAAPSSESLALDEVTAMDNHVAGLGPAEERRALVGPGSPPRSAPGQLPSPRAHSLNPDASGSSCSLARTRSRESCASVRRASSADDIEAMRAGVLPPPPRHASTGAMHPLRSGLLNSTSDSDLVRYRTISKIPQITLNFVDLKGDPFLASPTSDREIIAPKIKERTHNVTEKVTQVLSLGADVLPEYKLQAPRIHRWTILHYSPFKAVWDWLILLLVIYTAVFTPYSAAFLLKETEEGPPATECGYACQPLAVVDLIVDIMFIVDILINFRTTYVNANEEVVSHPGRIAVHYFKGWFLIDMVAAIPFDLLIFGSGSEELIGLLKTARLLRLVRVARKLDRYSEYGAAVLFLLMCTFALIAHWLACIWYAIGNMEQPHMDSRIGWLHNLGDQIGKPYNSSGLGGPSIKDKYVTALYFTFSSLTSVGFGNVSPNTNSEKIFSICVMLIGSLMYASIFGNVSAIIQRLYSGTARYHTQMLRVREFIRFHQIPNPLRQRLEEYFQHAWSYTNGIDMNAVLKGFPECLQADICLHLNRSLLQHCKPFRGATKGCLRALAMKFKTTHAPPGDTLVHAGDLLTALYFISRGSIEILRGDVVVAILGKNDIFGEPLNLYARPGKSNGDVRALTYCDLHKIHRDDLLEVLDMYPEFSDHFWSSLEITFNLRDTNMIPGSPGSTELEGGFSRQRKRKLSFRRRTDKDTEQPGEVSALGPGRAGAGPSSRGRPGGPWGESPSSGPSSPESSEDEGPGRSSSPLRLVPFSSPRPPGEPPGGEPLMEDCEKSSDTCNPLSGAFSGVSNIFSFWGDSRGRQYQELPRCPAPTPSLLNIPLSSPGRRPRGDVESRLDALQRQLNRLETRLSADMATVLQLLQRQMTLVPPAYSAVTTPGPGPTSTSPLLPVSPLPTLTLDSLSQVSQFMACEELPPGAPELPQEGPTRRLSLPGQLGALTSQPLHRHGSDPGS", "experiment": "Inhibition of human ERG by GLP based assay"}, "Cytochrome P450 2D6": {"target": "Cytochrome P450 2D6 (Homo sapiens, UniProt P10635)", "sequence (P10635 whole entry)": "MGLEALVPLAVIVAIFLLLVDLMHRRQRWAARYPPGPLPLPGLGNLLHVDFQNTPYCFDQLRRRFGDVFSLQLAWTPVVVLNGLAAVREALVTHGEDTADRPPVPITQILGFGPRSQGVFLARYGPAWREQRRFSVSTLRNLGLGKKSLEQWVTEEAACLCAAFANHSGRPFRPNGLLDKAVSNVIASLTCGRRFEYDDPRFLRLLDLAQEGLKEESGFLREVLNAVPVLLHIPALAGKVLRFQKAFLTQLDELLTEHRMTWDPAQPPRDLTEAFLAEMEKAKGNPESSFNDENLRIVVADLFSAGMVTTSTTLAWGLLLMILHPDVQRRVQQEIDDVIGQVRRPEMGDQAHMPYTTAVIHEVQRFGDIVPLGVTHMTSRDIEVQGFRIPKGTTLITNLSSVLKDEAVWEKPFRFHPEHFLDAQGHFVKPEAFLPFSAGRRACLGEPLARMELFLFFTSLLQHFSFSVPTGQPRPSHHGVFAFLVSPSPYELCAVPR", "experiment": "Inhibition of CYP2D6 (unknown origin)", "assay_type": "ADME"}, "Cytochrome P450 2C9": {"target": "Cytochrome P450 2C9 (Homo sapiens, UniProt P11712)", "sequence (P11712 whole entry)": "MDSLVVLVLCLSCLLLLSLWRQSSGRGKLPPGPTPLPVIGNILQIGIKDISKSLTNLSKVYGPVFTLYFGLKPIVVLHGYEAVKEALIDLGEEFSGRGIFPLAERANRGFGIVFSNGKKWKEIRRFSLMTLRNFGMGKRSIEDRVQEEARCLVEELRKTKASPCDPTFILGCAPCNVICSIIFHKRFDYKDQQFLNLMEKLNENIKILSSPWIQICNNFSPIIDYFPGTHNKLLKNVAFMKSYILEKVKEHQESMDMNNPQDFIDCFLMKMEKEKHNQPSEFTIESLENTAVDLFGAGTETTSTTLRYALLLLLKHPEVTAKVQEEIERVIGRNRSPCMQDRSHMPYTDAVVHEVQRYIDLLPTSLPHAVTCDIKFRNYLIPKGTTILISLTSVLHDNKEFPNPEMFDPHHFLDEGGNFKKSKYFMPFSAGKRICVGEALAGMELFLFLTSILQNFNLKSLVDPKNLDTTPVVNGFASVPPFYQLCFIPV", "experiment": "Inhibition of CYP2C9 (unknown origin)", "assay_type": "ADME"}, "Cytochrome P450 2C19": {"target": "Cytochrome P450 2C19 (Homo sapiens, UniProt P33261)", "sequence (P33261 whole entry)": "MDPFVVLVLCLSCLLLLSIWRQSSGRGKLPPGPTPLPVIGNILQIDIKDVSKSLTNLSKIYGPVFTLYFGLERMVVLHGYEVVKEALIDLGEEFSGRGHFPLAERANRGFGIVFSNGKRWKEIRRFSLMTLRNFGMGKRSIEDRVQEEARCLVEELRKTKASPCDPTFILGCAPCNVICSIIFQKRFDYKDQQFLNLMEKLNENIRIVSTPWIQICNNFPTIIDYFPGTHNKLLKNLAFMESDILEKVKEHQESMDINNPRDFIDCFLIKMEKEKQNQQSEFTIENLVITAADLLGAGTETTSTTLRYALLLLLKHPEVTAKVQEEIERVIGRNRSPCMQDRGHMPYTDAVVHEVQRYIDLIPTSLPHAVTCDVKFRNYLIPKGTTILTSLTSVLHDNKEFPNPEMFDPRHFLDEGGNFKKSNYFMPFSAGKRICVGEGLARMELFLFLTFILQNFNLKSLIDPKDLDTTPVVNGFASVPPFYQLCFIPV", "experiment": "Inhibition of CYP2C19 (unknown origin)", "assay_type": "ADME"}, "[6]": {"target": "T2, Ectonucleotide pyrophosphatase/phosphodiesterase family member 1 (Homo sapiens, UniProt P22413)", "T2 sequence (P22413 whole entry)": "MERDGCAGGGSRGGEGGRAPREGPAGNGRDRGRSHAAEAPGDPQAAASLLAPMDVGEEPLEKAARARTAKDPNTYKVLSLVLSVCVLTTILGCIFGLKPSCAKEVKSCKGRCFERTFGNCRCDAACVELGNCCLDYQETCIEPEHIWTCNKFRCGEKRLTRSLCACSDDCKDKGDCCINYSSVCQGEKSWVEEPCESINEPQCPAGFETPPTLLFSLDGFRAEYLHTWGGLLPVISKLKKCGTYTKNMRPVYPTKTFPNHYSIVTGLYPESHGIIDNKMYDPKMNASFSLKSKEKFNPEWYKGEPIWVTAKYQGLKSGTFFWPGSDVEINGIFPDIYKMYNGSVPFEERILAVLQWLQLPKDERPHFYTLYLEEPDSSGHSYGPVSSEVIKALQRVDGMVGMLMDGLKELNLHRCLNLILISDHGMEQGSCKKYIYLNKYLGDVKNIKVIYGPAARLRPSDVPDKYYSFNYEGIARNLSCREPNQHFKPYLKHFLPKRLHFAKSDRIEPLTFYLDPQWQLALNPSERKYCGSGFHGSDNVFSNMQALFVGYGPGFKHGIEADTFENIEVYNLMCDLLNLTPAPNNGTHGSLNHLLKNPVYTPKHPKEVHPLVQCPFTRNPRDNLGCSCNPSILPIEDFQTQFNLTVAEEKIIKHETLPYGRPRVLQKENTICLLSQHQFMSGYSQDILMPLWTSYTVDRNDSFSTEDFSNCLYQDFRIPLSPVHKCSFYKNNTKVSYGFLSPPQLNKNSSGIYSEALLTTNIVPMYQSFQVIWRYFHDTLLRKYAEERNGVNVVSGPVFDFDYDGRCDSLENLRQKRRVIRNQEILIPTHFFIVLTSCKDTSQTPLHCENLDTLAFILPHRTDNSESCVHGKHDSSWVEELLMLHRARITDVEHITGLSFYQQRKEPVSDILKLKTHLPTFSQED", "experiment": "Inhibition of ENPP1 (unknown origin)"}, "[7]": {"target": "Lysophosphatidic acid receptor 1 (Homo sapiens, UniProt Q92633)", "sequence (Q92633 whole entry)": "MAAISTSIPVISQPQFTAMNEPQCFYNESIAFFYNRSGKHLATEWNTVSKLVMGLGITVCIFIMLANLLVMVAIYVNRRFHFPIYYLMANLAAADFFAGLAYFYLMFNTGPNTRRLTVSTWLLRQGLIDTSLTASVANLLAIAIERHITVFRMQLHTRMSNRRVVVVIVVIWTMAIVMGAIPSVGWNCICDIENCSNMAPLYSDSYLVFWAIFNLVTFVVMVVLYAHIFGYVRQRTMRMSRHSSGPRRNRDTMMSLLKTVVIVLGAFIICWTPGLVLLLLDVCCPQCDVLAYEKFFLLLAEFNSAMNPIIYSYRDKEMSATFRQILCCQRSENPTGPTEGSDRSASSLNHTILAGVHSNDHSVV", "experiment": "Inhibition of LPAR1 (unknown origin)"}, "[8]": {"target": "Lysophosphatidic acid receptor 2 (Homo sapiens, UniProt Q9HBW0)", "sequence (Q9HBW0 whole entry)": "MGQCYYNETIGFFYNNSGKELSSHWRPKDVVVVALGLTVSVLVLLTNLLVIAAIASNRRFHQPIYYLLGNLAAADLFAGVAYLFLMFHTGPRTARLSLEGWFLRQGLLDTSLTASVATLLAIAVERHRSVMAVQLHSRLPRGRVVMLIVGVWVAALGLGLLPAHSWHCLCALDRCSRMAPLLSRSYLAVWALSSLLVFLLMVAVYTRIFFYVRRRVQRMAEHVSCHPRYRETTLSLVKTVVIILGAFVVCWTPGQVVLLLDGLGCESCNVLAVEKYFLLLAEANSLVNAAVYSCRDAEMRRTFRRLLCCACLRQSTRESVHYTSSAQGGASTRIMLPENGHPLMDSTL", "experiment": "Inhibition of LPAR2 (unknown origin)"}, "[9]": {"experiment": "Half life in rat liver microsomes", "assay_type": "ADME, Microsome"}, "[10]": {"experiment": "Half life in human liver microsomes", "assay_type": "ADME, Microsome"}, "[11]": {"experiment": "Thermodynamic solubility in pH 7.4 buffer", "assay_type": "physicochemical", "settings": "read-out: Therm_solubility"}, "Rattus norvegicus": {"tested_on": "Rattus norvegicus", "experiment": "Inhibition of LPA (20:4) production in rat at 0.1 to 30 mg/kg, po measured after 4 hrs by LC-MS/MS analysis", "assay_type": "functional, organism-based", "how_it_was_run": "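Rats dosed orally across a dose range. LPA 20:4 and compound levels measured by LC-MS/MS in blood at 4 h post-dose. LPA 20:4 chosen because it is more abundant in rats. Average percent inhibition of LPA plotted against plasma compound level to derive IC50.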"}, "Mus musculus [12]": {"tested_on": "Mus musculus", "experiment": "Anti-fibrotic activity in C57BL/6 mouse model of bleomycin-induced lung fibrosis assessed as reduction in hydroxyproline levels at 30 to 300 mg/kg, po BID dosed until day 21 starting one day prior to bleomycin treatment", "assay_type": "functional", "settings": "C57BL/6, po, read-out: MED", "how_it_was_run": "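Mice given oral BID doses (30, 100 or 300 mg/kg) starting one day before bleomycin. Killed 21 days after bleomycin; lung fibrosis scored by hydroxyproline in one group. GLPG1690 at 30 and 100 mg/kg BID as control. Hydroxyproline plotted per mouse; medians and p-values against bleomycin + vehicle.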"}, "Mus musculus [13]": {"tested_on": "Mus musculus", "experiment": "Anti-fibrotic activity in C57BL/6 mouse model of bleomycin-induced lung fibrosis assessed as reduction in hydroxyproline levels at 30 mg/kg, po BID for 21 days dosed 7 days after bleomycin treatment", "assay_type": "functional, organism-based", "how_it_was_run": "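Mice given oral BID doses (30, 100 or 300 mg/kg) starting seven days after bleomycin. Killed 21 days after bleomycin; lung fibrosis scored by hydroxyproline in one group. GLPG1690 at 30 and 100 mg/kg BID as control. Medians and p-values against bleomycin + vehicle.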"}, "Mus musculus [14]": {"tested_on": "Mus musculus", "experiment": "Anti-fibrotic activity in C57BL/6 mouse model of bleomycin-induced lung fibrosis assessed as reduction in lung fibrosis levels at 30 to 300 mg/kg, po BID for 21 days dosed 7 days after bleomycin treatment by trichrome staining based assay", "assay_type": "functional, organism-based", "how_it_was_run": "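Therapeutic mode: oral BID dosing (30, 100, 300 mg/kg) began seven days after bleomycin. Mice killed 21 days after bleomycin; fibrosis quantitated by trichrome staining of lung tissue in a separate group from the hydroxyproline group. GLPG1690 at 30 and 100 mg/kg BID as control.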"}, "[15]": {"experiment": "Half life in mouse at 1 mg/kg, iv", "assay_type": "ADME, organism-based", "settings": "in vivo"}, "[16]": {"experiment": "AUClast in mouse at 10 mg/kg, po", "assay_type": "ADME, organism-based", "set-up": "dose 10 mg/kg, time 0 - last, route oral", "settings": "in vivo"}, "[17]": {"experiment": "Oral bioavailability in mouse at 10 mg/kg", "assay_type": "ADME, organism-based", "settings": "in vivo"}, "[18]": {"experiment": "Half life in rat at 1 mg/kg, iv", "assay_type": "ADME, organism-based", "settings": "in vivo"}, "[19]": {"experiment": "AUClast in rat at 5 mg/kg, po", "assay_type": "ADME, organism-based", "set-up": "dose 5 mg/kg, route oral, time 0 - last", "settings": "in vivo"}, "[20]": {"experiment": "Half life in rat at 5 mg/kg, po", "assay_type": "ADME, organism-based", "settings": "in vivo"}, "[21]": {"experiment": "Oral bioavailability in rat at 5 mg/kg", "assay_type": "ADME, organism-based", "settings": "in vivo"}, "[22]": {"experiment": "Half life in dog at 1 mg/kg, iv", "assay_type": "ADME, organism-based, Canis lupus familiaris", "settings": "in vivo"}, "[23]": {"experiment": "Volume of distribution at steady state in dog at 1 mg/kg, iv", "assay_type": "ADME, organism-based, Canis lupus familiaris", "settings": "in vivo, read-out: Vdss"}, "[24]": {"experiment": "AUClast in dog at 1 mg/kg, po", "assay_type": "ADME, organism-based, Canis lupus familiaris", "set-up": "dose 1 mg/kg, time 0 - last, route oral", "settings": "in vivo"}, "[25]": {"experiment": "Half life in dog at 1 mg/kg, po", "assay_type": "ADME, organism-based, Canis lupus familiaris", "settings": "in vivo"}}, "note": "The source made the active and inactive calls. No cut-off for these calls is given here.", "data": [{"smiles": "CC(C)[C@@H](NC(=O)c1cc(C(F)(F)F)ccc1F)C(=O)N1CCC2(CC1)C(=O)N(C)C(=O)N2c1ccc2[nH]ncc2c1", "values": [{"measurement": "IC50", "setting": "Autotaxin [1]", "result": 0.055, "unit": "µM"}, {"measurement": "IC50", "setting": "Autotaxin [2]", "result": 0.014, "unit": "µM"}, {"measurement": "Ratio IC50", "setting": "Autotaxin (Mus musculus)", "result": 60}, {"measurement": "fraction unbound", "setting": "[3]", "result": 0.113}, {"measurement": "Time", "setting": "[4]", "result": 12, "unit": "h"}, {"measurement": "IC50", "setting": "[5]", "result": "> 50", "unit": "µM"}, {"measurement": "IC50", "setting": "Cytochrome P450 2D6", "result": "> 50", "unit": "µM"}, {"measurement": "IC50", "setting": "Cytochrome P450 2C9", "result": 10.4, "unit": "µM"}, {"measurement": "IC50", "setting": "Cytochrome P450 2C19", "result": 46, "unit": "µM"}, {"measurement": "IC50", "setting": "[6]", "result": "> 10", "unit": "µM"}, {"measurement": "IC50", "setting": "[7]", "result": "> 10", "unit": "µM"}, {"measurement": "IC50", "setting": "[8]", "result": "> 10", "unit": "µM"}, {"measurement": "half-life", "setting": "[9]", "result": 4.62, "unit": "h"}, {"measurement": "half-life", "setting": "[10]", "result": 8.88, "unit": "h"}, {"measurement": "solubility thermodynamic", "setting": "[11]", "result": 452, "unit": "µM"}, {"measurement": "IC50", "setting": "Rattus norvegicus", "result": 0.0065, "unit": "µM"}, {"measurement": "inhibition", "setting": "Rattus norvegicus", "result": "Dose-dependent effect"}, {"measurement": "minimal effective dose", "setting": "Mus musculus [12]", "result": 30, "unit": "mg/kg"}, {"measurement": "Activity", "setting": "Mus musculus [13]", "result": "inactive"}, {"measurement": "Activity", "setting": "Mus musculus [14]", "result": "Dose-dependent effect"}, {"measurement": "half-life", "setting": "[15]", "result": 0.57, "unit": "h"}, {"measurement": "AUC(0-t)", "setting": "[16]", "result": 2590, "unit": "ng·h/mL"}, {"measurement": "bioavailability", "setting": "[17]", "result": 81, "unit": "%"}, {"measurement": "half-life", "setting": "[18]", "result": 1.5, "unit": "h"}, {"measurement": "AUC(0-t)", "setting": "[19]", "result": 518, "unit": "ng·h/mL"}, {"measurement": "half-life", "setting": "[20]", "result": 1.8, "unit": "h"}, {"measurement": "bioavailability", "setting": "[21]", "result": 24, "unit": "%"}, {"measurement": "half-life", "setting": "[22]", "result": 4.1, "unit": "h"}, {"measurement": "Vd", "setting": "[23]", "result": 0.655, "unit": "L/kg"}, {"measurement": "AUC(0-t)", "setting": "[24]", "result": 3080, "unit": "ng·h/mL"}, {"measurement": "half-life", "setting": "[25]", "result": 4.2, "unit": "h"}]}]}
